Experimental data from different studies.
Target: Cyclin-dependent kinase-like 3 (CDKL3, Homo sapiens, UniProt Q8IVW4)

| SMILES | effect on | technique | concentration | remaining binding [%] |
| --- | --- | --- | --- | --- |
| CN(C)c1nccc(-c2cnc3ncccn23)n1 | binding |  | 1 µM | 100 |
| Cn1nc(C(=O)NCc2ccc(C(=O)O)cc2)cc1-c1ccc2[nH]ccc2c1 | cell-free assay | competition with immobilised ligand | 0.1 µM | 100 |
| N[C@@H]1CCN(c2nccc(-c3cnn4ncccc34)n2)C1 | binding |  | 1 µM | 80 |
| FC(F)(F)Oc1cccc(-c2cnc3ccc(-c4ccncc4)nn23)c1 | cell-free assay | competition with immobilised ligand | 5 µM | 85 |
| Cc1cc(NC(=O)c2cccc(S(F)(F)(F)(F)F)c2)cc(-n2ccn3nc(-c4cccnc4)cc23)c1 | cell-free assay | competition with immobilised ligand | 1 µM | 100 |
| c1cnn2ncc(-c3ccnc(N4CCC45COC5)n3)c2c1 | binding |  | 1 µM | 93 |
| Cc1noc([C@H]2C[C@@H](c3ccc(C(F)(F)F)cc3)CN(C(=O)N3CCS(=O)(=O)C3)C2)n1 | binding | competition with immobilised ligand | 1 µM | 81 |
| c1cncc(-c2cccc(Nc3nccc(NC4CCCCC4)n3)c2)c1 | binding | competition with immobilised ligand | 10 µM | 100 |
| COc1cnc(Nc2cccc(S(N)(=O)=O)c2)nc1N1CCN(c2ccccc2)CC1 | binding | competition with immobilised ligand | 1 µM | 100 |
| CN(c1ccnc(CNc2nc(Nc3ccc4c(c3)CC(=O)N4)ncc2C(F)(F)F)n1)S(C)(=O)=O | cell-free assay | competition with immobilised ligand | 1 µM | 78 |
| CCN1CCN(Cc2ccc(C(=O)Nc3ccc(C)c(Oc4ccc5c(c4)CC(=O)N5)c3)cc2C(F)(F)F)CC1 | binding | competition with immobilised ligand | 1 µM | 86 |
| CC(C)(O)c1cncc(-c2nc3ccc(F)cc3n2C2CC2)c1 | cell-free assay | competition with immobilised ligand | 1 µM | 84 |
| O=C(NCCCN1CCOCC1)c1ccc(Nc2nccc(-c3cc4ccccc4s3)n2)cc1 | binding | competition with immobilised ligand | 1 µM | 89 |
| C[C@@H]1CCN(c2nccc(-c3cnn4ncccc34)n2)C1 | binding |  | 1 µM | 93 |
| COc1cnc(Nc2cccc(S(N)(=O)=O)c2)nc1N1CCN(c2ccccc2)C(=O)C1 | binding | competition with immobilised ligand | 1 µM | 99 |
| O=C(c1ccc(Nc2nccc(-c3cc4ccccc4s3)n2)cc1)N1CCC(N2CCCC2)CC1 | binding | competition with immobilised ligand | 1 µM | 58 |
| O=C(Nc1c[nH]nc1C(=O)NC1CCNCC1)c1cc(F)cc(F)c1 | binding | competition with immobilised ligand | 1 µM | 100 |
| F[C@@H]1CCN(c2nccc(-c3cnn4ncccc34)n2)C1 | binding |  | 1 µM | 100 |
| O=C(c1ccc(Nc2ncc(Cl)c(-c3cc4ccccc4s3)n2)cc1)N1CCC(N2CCCC2)CC1 | binding | competition with immobilised ligand | 1 µM | 47 |
| CNCc1ccccc1-c1csc([C@H](C)Nc2nc(C)nc3cc(OC)c(OC)cc23)c1 | cell-free assay | competition with immobilised ligand | 1 µM | 97 |
